Data from ChEMBL document CHEMBL5338774, “Quinazoline-2-Carboxamides as Selective PET Radiotracers for Matrix Metalloproteinase-13 Imaging in Atherosclerosis” (J Med Chem, 2023).

Columns and labels:
[1] = target: Collagenase 3 (Homo sapiens, UniProt P45452); test: Inhibition of human recombinant MMP-13 using Mca-Lys-Pro-Leu-GlyLeu-Dpa-Ala-Arg-NH2 as substrate preincubated for 30 mins followed by substrate addition by fluorescence based analysis
[2] = target: Stromelysin-2 (Homo sapiens, UniProt P09238); test: Inhibition of human recombinant MMP-10 using […]-Pro-Lys-Pro-Val-Glu-Nval-Trp-Arg-Lys(Dnp)-NH2 as substrate preincubated for 30 mins followed by substrate addition by fluorescence based analysis
[3] = target: Neutrophil collagenase (Homo sapiens, UniProt P22894); test: Inhibition of human recombinant MMP-8 incubated for 30 mins by fluorescence based analysis
[4] = target: T1, Interstitial collagenase (Homo sapiens, UniProt P03956); test: Inhibition of human recombinant MMP-1 incubated for 30 mins by fluorescence based analysis
T1 sequence (P03956 whole entry): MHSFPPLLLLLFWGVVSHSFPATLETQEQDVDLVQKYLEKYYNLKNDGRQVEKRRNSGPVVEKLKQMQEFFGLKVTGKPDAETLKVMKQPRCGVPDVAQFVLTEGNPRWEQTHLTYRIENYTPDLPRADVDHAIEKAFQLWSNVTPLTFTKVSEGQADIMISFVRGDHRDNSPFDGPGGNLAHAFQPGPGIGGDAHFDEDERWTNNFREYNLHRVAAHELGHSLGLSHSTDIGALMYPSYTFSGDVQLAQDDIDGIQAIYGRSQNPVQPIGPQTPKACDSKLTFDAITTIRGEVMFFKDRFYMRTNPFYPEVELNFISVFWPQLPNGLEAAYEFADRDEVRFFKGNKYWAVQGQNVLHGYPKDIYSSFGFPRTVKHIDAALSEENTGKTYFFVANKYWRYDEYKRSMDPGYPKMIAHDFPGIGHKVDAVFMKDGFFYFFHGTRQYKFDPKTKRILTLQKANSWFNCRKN

[5] = target: Matrix metalloproteinase-9 (Homo sapiens, UniProt P14780); test: Inhibition of human recombinant MMP-9 incubated for 30 mins by fluorescence based analysis
[6] = target: 72 kDa type IV collagenase (Homo sapiens, UniProt P08253); test: Inhibition of human recombinant MMP-2 incubated for 30 mins by fluorescence based analysis
[7] = Drug distribution in western atherogenic diet fed ApoE-/- mouse bone at […], iv administered as bolus injection measured for 30 mins by gamma counter analysis; type: ADME, organism-based, Bone element; details: in vivo, 0.5 h
How it was run: (§1)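 Diet-fed male ApoE-/- mice (39 ± 5 g, n = 4-6) under 2% isoflurane received radiotracer (~7.5 MBq, 100-200 µL) IV by tail-vein bolus over 30 s. After 30 min, blood was taken by cardiac puncture, then PBS/formalin perfusion and organ dissection. Uptake is decay-corrected %ID normalized to tissue mass (%ID/g).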

[8] = Drug distribution in western atherogenic diet fed ApoE-/- mouse fat tissue at […], iv administered as bolus injection measured for 30 mins by gamma counter analysis; type: ADME, organism-based, Adipose tissue; details: in vivo, 0.5 h; how it was run: as §1
[9] = Drug distribution in western atherogenic diet fed ApoE-/- mouse myocardium assessed as myocardial retention at […], iv administered as bolus injection measured for 60 mins by PET analysis; type: ADME, organism-based; details: in vivo, 1 h
How it was run: (§2)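 A 10 min transmission scan preceded tail-vein IV bolus of radiotracer (~7.5 MBq, over 30 s) in diet-fed ApoE-/- mice. Dynamic whole-body PET ran for 60 min (4×15 s, 4×1 min, 11×5 min frames), corrected for attenuation and scatter, 3D-OSEM/MAP reconstruction. Volumetric organ ROIs gave %ID·cc⁻¹ time-activity curves; n = 2 per group.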

[10] = Stability in western atherogenic diet fed ApoE-/- mouse plasma assessed as intact compound level at ~75 MBq, iv administered as bolus injection and measured after 30 mins by gamma counter analysis; type: ADME, organism-based; details: read-out: Stability
How it was run: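 Blood was drawn by cardiac puncture into K₂EDTA tubes 30 min after IV radiotracer in diet-fed ApoE-/- mice. Optional IV pretreatment 15 min before: unlabelled analogue 2.5 mg/kg or WAY170523 7.5 mg/kg. Pooled protein-free plasma was spiked with standard and run on radio-HPLC (C18, ammonium formate/ACN). Fractions were collected each minute and gamma-counted to give the parent fraction.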

[11] = Drug distribution in western atherogenic diet fed ApoE-/- mouse lung at […], iv administered as bolus injection measured for 30 mins by gamma counter analysis; type: ADME, organism-based; details: in vivo, 0.5 h; how it was run: as §1
[12] = Drug distribution in western atherogenic diet fed ApoE-/- mouse myocardium assessed as compound remaining at […], iv administered as bolus injection measured for 30 mins by gamma counter analysis; type: ADME, organism-based; details: in vivo, 0.5 h; how it was run: as §1
[13] = Drug distribution in western atherogenic diet fed ApoE-/- mouse stomach at […], iv administered as bolus injection measured for 30 mins by gamma counter analysis; type: ADME, organism-based; details: in vivo, 0.5 h; how it was run: as §1
[14] = Drug distribution in western atherogenic diet fed ApoE-/- mouse spleen at […], iv administered as bolus injection measured for 30 mins by gamma counter analysis; type: ADME, organism-based; details: in vivo, 0.5 h; how it was run: as §1
[15] = Drug distribution in western atherogenic diet fed ApoE-/- mouse intestine at […], iv administered as bolus injection measured for 30 mins by gamma counter analysis; type: ADME, organism-based; details: in vivo, 0.5 h; how it was run: as §1
[16] = Drug distribution in western atherogenic diet fed ApoE-/- mouse pancreas at […], iv administered as bolus injection measured for 30 mins by gamma counter analysis; type: ADME, organism-based; details: in vivo, 0.5 h; how it was run: as §1
[17] = Drug distribution in western atherogenic diet fed ApoE-/- mouse aortic plaques at […], iv administered as bolus injection measured for 30 mins by Oil Red O staining based autoradiography; type: ADME, organism-based, Aorta; details: in vivo, 0.5 h
How it was run: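 Male ApoE-/- mice were fed a western atherogenic diet from 8 weeks of age for 13-16 weeks. Radiotracer (~7.5 MBq) was given IV by tail-vein bolus over 30 s. Blocking: unlabelled tracer analogue (2.5 mg/kg; DMA/propylene glycol/PEG400/water) or WAY170523 (7.5 mg/kg; DMSO/PEG400/water), both IV 15 min before. At 30 min, perfused aortae were exposed to a phosphor screen for 10 half-lives (%ID·mm⁻²), with ORO staining.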

[18] = Drug distribution in western atherogenic diet fed ApoE-/- mouse kidney at […], iv administered as bolus injection measured for 60 mins by PET analysis; type: ADME, organism-based; details: in vivo, 1 h; how it was run: as §2
[19] = Octanol/PBS distribution coefficient, logD of compound at pH 7.4 incubated for 10 mins under shaking condition by gamma counter analysis; type: physicochemical
How it was run: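 Radiotracer partitioning between 1-octanol and 1× PBS at pH 7.4. Mean ± standard error of two independent experiments, each in quadruplicate.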

[20] = Tmax in western atherogenic diet fed ApoE-/- mouse blood at […], iv administered as bolus injection measured for 60 mins by PET analysis; type: ADME, organism-based; details: in vivo, 1 h; how it was run: as §2
[21] = Drug distribution in western atherogenic diet fed ApoE-/- mouse brain at […], iv administered as bolus injection measured for 30 mins by gamma counter analysis; type: ADME, organism-based; details: in vivo, 0.5 h; how it was run: as §1
[22] = Drug distribution in western atherogenic diet fed ApoE-/- mouse kidney at […], iv administered as bolus injection measured for 30 mins by gamma counter analysis; type: ADME, organism-based; details: in vivo, 0.5 h; how it was run: as §1
[23] = Drug distribution in western atherogenic diet fed ApoE-/- mouse liver at […], iv administered as bolus injection measured for 60 mins by PET analysis; type: ADME, organism-based; details: in vivo, 1 h; how it was run: as §2
[24] = Drug distribution in western atherogenic diet fed ApoE-/- mouse blood assessed as compound remaining at […], iv administered as bolus injection measured for 30 mins by gamma counter analysis; type: ADME, organism-based; details: in vivo, 0.5 h; how it was run: as §1
[25] = Drug distribution in western atherogenic diet fed ApoE-/- mouse muscle tissue at […], iv administered as bolus injection measured for 30 mins by gamma counter analysis; type: ADME, organism-based; details: in vivo, 0.5 h; how it was run: as §1
[26] = Stability of compound in 10% EtOH/saline assessed as compound degradation measured upto 75 mins by analytical radio-HPLC analysis; type: physicochemical; details: buffer, 1.25 h
How it was run: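 Radiotracer formulated in 10% EtOH/0.9% saline was held at room temperature up to 75 min. Samples were analysed by analytical radio-HPLC (C18, 0.1 M ammonium formate/ACN gradient, 1 mL·min⁻¹).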

Chain of Matrix metalloproteinase-9 (P14780 whole entry): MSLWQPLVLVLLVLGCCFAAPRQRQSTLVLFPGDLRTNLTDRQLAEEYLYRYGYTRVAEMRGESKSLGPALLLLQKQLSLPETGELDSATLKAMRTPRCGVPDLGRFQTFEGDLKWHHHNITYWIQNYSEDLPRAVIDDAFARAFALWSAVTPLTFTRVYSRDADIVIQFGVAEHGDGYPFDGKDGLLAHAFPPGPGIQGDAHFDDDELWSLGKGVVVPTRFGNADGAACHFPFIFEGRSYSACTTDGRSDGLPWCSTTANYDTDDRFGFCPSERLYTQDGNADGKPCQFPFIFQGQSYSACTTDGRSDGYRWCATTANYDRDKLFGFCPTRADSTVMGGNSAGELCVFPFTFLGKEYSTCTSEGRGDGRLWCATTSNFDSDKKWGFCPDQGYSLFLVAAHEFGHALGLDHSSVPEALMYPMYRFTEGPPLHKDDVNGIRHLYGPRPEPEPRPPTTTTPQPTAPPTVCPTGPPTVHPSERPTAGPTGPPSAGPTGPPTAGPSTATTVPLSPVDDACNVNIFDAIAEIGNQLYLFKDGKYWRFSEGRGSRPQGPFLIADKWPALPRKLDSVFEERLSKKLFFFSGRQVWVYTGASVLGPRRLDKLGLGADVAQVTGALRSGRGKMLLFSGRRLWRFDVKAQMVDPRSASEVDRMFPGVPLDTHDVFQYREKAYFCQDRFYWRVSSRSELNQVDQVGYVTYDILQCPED
Chain of Stromelysin-2 (P09238 whole entry): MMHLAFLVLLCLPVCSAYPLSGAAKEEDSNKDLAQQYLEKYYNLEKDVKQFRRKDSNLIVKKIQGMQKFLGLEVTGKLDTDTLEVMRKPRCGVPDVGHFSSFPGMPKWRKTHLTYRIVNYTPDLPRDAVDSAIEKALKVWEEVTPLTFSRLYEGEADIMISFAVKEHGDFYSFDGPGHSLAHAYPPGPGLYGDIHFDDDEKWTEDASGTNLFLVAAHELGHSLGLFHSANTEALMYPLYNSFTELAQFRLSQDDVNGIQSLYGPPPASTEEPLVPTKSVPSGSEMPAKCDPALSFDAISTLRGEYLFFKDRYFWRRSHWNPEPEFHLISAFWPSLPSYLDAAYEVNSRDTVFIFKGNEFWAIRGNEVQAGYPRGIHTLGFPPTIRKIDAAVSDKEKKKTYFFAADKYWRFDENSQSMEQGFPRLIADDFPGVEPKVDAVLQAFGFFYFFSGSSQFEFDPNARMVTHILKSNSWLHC
Chain of 72 kDa type IV collagenase (P08253 whole entry): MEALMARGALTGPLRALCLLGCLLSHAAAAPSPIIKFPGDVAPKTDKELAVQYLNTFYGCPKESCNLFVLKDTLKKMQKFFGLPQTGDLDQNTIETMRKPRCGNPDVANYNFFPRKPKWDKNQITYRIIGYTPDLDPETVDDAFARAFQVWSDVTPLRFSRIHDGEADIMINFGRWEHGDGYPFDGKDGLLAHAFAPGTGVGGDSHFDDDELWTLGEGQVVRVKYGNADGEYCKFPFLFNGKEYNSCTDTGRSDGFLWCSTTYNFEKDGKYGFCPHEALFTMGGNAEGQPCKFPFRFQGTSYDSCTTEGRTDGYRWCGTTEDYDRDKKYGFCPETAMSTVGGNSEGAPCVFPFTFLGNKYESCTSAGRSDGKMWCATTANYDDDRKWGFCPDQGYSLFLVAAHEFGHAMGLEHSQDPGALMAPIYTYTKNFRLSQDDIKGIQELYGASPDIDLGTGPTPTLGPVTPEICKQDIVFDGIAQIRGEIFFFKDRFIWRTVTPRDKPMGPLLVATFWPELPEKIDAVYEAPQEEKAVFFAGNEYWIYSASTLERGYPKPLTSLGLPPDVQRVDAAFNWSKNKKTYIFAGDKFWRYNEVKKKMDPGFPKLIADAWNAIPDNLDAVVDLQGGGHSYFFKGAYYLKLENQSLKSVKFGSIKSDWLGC
Chain of Neutrophil collagenase (P22894 whole entry): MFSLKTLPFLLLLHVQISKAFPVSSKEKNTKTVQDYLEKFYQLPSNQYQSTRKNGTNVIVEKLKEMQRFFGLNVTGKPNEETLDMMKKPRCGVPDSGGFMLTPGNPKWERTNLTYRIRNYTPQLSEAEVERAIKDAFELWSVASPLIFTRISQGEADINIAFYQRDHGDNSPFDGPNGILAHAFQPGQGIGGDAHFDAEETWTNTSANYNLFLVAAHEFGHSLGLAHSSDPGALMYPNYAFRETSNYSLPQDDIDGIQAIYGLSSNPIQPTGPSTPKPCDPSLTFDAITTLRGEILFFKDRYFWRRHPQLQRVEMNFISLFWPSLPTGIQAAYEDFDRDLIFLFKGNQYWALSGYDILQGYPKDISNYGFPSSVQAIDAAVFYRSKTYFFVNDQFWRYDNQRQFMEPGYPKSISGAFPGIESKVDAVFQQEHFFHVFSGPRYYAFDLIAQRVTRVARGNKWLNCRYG

Structure (SMILES) | IC50 [1] | IC50 [2] | IC50 [3] | IC50 [4] | IC50 [5] | IC50 [6] | also measured
COc1cccc(CNC(=O)c2nc3ccc(F)c(F)c3c(=O)[nH]2)c1 | 118 nM |  |  |  |  |  | 
Cc1cc(CNC(=O)c2nc3ccc(F)c(OCCc4ccc(O)cc4)c3c(=O)[nH]2)ccc1F | 12 nM | 6900 nM | 2200 nM | > 10000 nM | > 10000 nM | > 10000 nM | 
COc1ccc(CNC(=O)c2nc3ccc(F)c(OCCc4ccc(O)cc4)c3c(=O)[nH]2)cc1 | 48 nM | 6800 nM | 1500 nM | > 10000 nM | > 10000 nM | > 10000 nM | 
COc1ccc(CCOc2c(F)ccc3nc(C(=O)NCc4ccc(OC)cc4)[nH]c(=O)c23)cc1 | 113 nM |  |  |  |  |  | 
O=C(NCc1cccc(O)c1)c1nc2ccc(F)c(F)c2c(=O)[nH]1 | 149 nM |  |  |  |  |  | 
COc1ccc(CCOc2c(F)ccc3nc(C(=O)NCc4ccc(F)c(C)c4)[nH]c(=O)c23)cc1 | 24 nM | 9100 nM | 780 nM | > 10000 nM | > 10000 nM | > 10000 nM | 
Cc1cc(CNC(=O)c2nc3ccc(F)c(OCCc4ccc(O[11CH3])cc4)c3c(=O)[nH]2)ccc1F |  |  |  |  |  |  | Drug uptake [7]: ~ 2 % ID/g; Drug uptake [8]: ~ 2 % ID/g; Drug uptake [9]: < 0.5 %ID/cc; remaining at 0.5 h [10]: 70%; Drug uptake [11]: ~ 2 % ID/g; Drug uptake [12]: ~ 1 % ID/g; Drug uptake [13]: ~ 2 % ID/g; Drug uptake [14]: ~ 2 % ID/g; Drug uptake [15]: < 7 % ID/g; Drug uptake [16]: 3.27 % ID/g; Drug uptake [17]: 129.8 %ID.m^-2; Drug uptake [18]: 7.4 %ID/cc; logD at 10 min [19]: 3.76; Tmax [20]: 37.5 s; Drug uptake [21]: ~ 2 % ID/g; Drug uptake [22]: < 7 % ID/g; Drug uptake [23]: 9.3 %ID/cc; Drug uptake [24]: 1.83 % ID/g; Drug uptake [25]: ~ 2 % ID/g; Stability [26]: Stable
COc1ccc(CNC(=O)c2nc3ccc(F)c(OCCF)c3c(=O)[nH]2)cc1 | 127 nM |  |  |  |  |  | 
Cc1cc(CNC(=O)c2cc(C(=O)NCc3ccc(OCC[18F])cc3)ncn2)ccc1F |  |  |  |  |  |  | Drug uptake [9]: ~ 5 %ID/cc; Drug uptake [23]: ~ 12 %ID/cc
